Values after ≈ are worked out from the molar mass of the structure shown. Active and inactive are the calls of the source.
Tests used:
[1] = test system: Nakaseomyces glabratus; assay: Fungicidal activity against Candida glabrata BG2; format: functional
Procedure, shortened: (§1)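 Overnight cultures diluted 1/400 in PBS, exposed to compound or DMSO without ascorbic acid for 0 h and 5 h at 37°C. Survivors counted as CFU on YPD agar after 2 days at 30°C. MFC taken as lowest concentration giving under 1% survival relative to DMSO control.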

[2] = test system: Candida albicans; assay: Fungicidal activity against Candida albicans CAI4; format: functional; procedure, shortened: as §1
[3] = test system: Candida albicans; assay: Fungicidal activity against Candida albicans CAI4 in presence of 10 mM ascorbic acid; format: functional
Procedure, shortened: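 Overnight C. albicans culture diluted 1/400 in PBS, exposed to compound or DMSO with 10 mM ascorbic acid for 0 h and 5 h at 37°C. CFU counted on YPD agar after 2 days at 30°C. MFC defined as minimal concentration leaving under 1% survival versus DMSO control.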

[4] = test system: Candida albicans; assay: Induction of endogenous ROS accumulation in Candida albicans CAI4 after 3 hrs by 2',7'-dichlorofluorescein diacetate staining; format: functional, organism-based
Procedure, shortened: (§2)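 Log-phase cells suspended in PBS and pre-incubated with compounds for 3 h at 37°C. Cells then washed in PBS and incubated with 2',7'-dichlorofluorescein diacetate for 3 h at 37°C. Cellular fluorescence read by fluorescence spectrometer, ex 485 nm / em 525 nm. Tested over a range of concentrations up to 100 µg/ml.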

[5] = test system: Candida albicans; assay: Induction of endogenous ROS accumulation in Candida albicans CAI4 at 100 ug/ml after 3 hrs by 2',7'-dichlorofluorescein diacetate staining; format: functional, organism-based; procedure, shortened: as §2

| Compound | MFC [1] [µg/mL] | MFC [2] [µg/mL] | MFC [3] [µg/mL] | Activity [4] | Activity [5] |
| --- | --- | --- | --- | --- | --- |
| CCCCCCCCC[C@@H](O)[C@@H](N)CO | 10 (≈ 46 µM) | 10 (≈ 46 µM) | > 25 | Active | – |
| CCCCCCCCCCCC[C@@H](O)[C@@H](N)CO | 0.5 (≈ 1.93 µM) | 0.5 (≈ 1.93 µM) | 10 | Active | – |
| CCCCCCCCCCCCCCC[C@@H](O)[C@@H](N)CO [DIHYDROSPINGOSINE] | 1 (≈ 3.32 µM) | 5 (≈ 16.6 µM) | 5 | Active | – |
| CC[C@@H](O)[C@@H](N)CO | > 100 | > 100 | – | – | inactive |
| CCCCCCCCCCCCCC[C@@H](O)[C@@H](N)CO | 0.5 (≈ 1.74 µM) | 0.5 (≈ 1.74 µM) | 2 | Active | – |
| CCCCCCCCCCCCCC[C@@H](O)[C@@H](O)[C@@H](N)CO [PHYTOSPHINGOSINE] | 1 (≈ 3.15 µM) | 1 (≈ 3.15 µM) | 1 | Active | – |
| CCCCCC[C@@H](O)[C@@H](N)CO | > 100 | > 100 | – | – | inactive |
